Drawing on ChEMBL document CHEMBL5712918, “Targeting methyltransferase PRMT5 retards the carcinogenesis and metastasis of HNSCC via epigenetically inhibiting Twist1 transcription” (Neoplasia, 2020), this text covers Activity and inhibition for 1 molecule.

The subject of data set [1] is HSC-6. As to the kind of experiment: Antitumor activity against human HSC-6 cells xenografted in BALB/c nude mouse model of orthotopic tumor assessed as reduction in tumor volume in tongue at 30 mg/kg by H and E staining based assay. The data set is classed as functional, organism-based. In short, it runs like this:
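Orthotopic tongue xenograft: 5 × 10^5 HSC6 cells submucosally in 4-week-old BALB/c nude mice, control or 30 mg/kg (n = 12 each). Tumour volume quantified on HE-stained longitudinal tongue sections. Student's t test.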
(A xenograft is tissue or cells of one species grown in another, often human tumour cells in immunodeficient mice.)

Another data set has as its system SCC-25. Description: Antimigratory activity against human SCC-25 cells assessed as reduction in cell invasion after 48 hrs incubated for 48 hrs by transwell assay. Format: functional, cell-based.
Data set [2] concerns HSC-6. As to the kind of experiment: Antitumor activity against human HSC-6 cells xenografted in BALB/c nude mouse assessed as as reduction in lymphnode metastasis at 30 mg/kg by H and E analysis. The data set is classed as functional, organism-based.
Data set [3] has as its target Protein arginine N-methyltransferase 5 (Homo sapiens) (UniProt O14744). Description: Inhibition of PRMT5 in human SCC-25 cells assessed as reduction in WDR5 occupancy in Twist1 promoter region at 10 uM incubated for 4 days by Chip-qPCR analysis. Format: cell-based. Particulars: time 4.0 day. In short, it runs like this:
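SCC25 cells exposed to inhibitor at 10 μM for 4 days. ChIP used a commercial kit with anti-WDR5 or anti-Set1 (1:50), and binding at the Twist1 promoter was quantified by qPCR. Mean ± SD of three independent experiments, Student's t test.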

The test system of data set [4] is HSC-6. As to the kind of experiment: Antitumor activity against human HSC-6 cells xenografted in BALB/c nude mouse assessed as reduction in tumor volume at 15 to 30 mg/kg. Particulars: dose 15-30 mg/kg.
Data set [5] concerns the target Protein arginine N-methyltransferase 5 (Homo sapiens) (UniProt O14744). Description: Inhibition of PRMT5 in human HSC-6 cells assessed as reduction in WDR5 occupancy in Twist1 promoter region at 10 uM incubated for 4 days by Chip-qPCR analysis. The data set is classed as cell-based. Particulars: time 4.0 day. In short, it runs like this:
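ChIP-qPCR at the Twist1 promoter after 4 days at 10 μM in HSC6 or SCC25 cells. Antibody ratios: H3R2me2s 1:100, H4R3me2s 1:100, WDR5 1:50, Set1 1:50; ChIP assay kit protocol. Mean ± SD of three independent experiments, Student's t test.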
Background: Real-time PCR tracks product formation cycle by cycle.

In data set [6] the test system is HSC-6. As to the kind of experiment: Antitumor activity against human HSC-6 cells xenografted in BALB/c nude mouse model of orthotopic tumor assessed as as reduction in distant metastasis in kidney at 30 mg/kg by H and E analysis. The data set is classed as functional, organism-based.
Data set [7] has as its system HSC-6. Description: Antitumor activity against human HSC-6 cells xenografted in BALB/c nude mouse model of orthotopic tumor assessed as reduction in lymphnode metastasis at 30 mg/kg by immunohistochemistry analysis. Format: functional, organism-based. In short, it runs like this: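 Orthotopic model: 5 × 10^5 HSC6 cells injected submucosally into the tongue of 4-week-old BALB/c nude mice, vehicle or 30 mg/kg (n = 12 each). Cervical lymph node metastasis detected by IHC with pan-cytokeratin antibody 1:400. Metastasis rates compared by Fisher's exact test.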

Data set [8] relates to HSC-6. As to the kind of experiment: Anti-invasive activity against human HSC-6 cells assessed as reduction in cell invasion after 48 hrs incubated for 48 hrs by transwell assay. The data set is classed as functional, cell-based.
The nature of data set [9]: Toxicity in BALB/c nude mouse xenografted with human HSC6 cells of orthotopic tumor assessed as effect on body weight at 30 mg/kg. Particulars: in vivo. The data set is classed as organism-based. In short, it runs like this:
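Orthotopic model: 5 × 10^5 HSC6 cells injected submucosally into the tongue of 4-week-old BALB/c nude mice. Control vs 30 mg/kg (n = 12 each). Body weight was followed, and cervical lymph nodes were stained with pan-cytokeratin.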

For data set [10], the target named is Protein arginine N-methyltransferase 5 (Homo sapiens) (UniProt O14744). As to the kind of experiment: Inhibition of PRMT5 in human SCC-25 cells over expressing Twist1 assessed as decrease in E-cadherin protein level at 10 uM incubated for 4 days by immunoblot analysis. Format: cell-based. Particulars: time 4.0 day. In short, it runs like this: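 SCC25 cells stably overexpressing Flag-tagged Twist1 were treated with or without 10 μM inhibitor for 4 days, then immunoblotted for Twist1, N-cadherin and E-cadherin.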
Background: In western blotting, separated proteins are transferred to a membrane and probed.

SMILES strings stand for the structures. The source made the active and inactive calls. No cut-off for these calls is given here.

Sequence of Protein arginine N-methyltransferase 5 (Homo sapiens) (O14744 whole entry): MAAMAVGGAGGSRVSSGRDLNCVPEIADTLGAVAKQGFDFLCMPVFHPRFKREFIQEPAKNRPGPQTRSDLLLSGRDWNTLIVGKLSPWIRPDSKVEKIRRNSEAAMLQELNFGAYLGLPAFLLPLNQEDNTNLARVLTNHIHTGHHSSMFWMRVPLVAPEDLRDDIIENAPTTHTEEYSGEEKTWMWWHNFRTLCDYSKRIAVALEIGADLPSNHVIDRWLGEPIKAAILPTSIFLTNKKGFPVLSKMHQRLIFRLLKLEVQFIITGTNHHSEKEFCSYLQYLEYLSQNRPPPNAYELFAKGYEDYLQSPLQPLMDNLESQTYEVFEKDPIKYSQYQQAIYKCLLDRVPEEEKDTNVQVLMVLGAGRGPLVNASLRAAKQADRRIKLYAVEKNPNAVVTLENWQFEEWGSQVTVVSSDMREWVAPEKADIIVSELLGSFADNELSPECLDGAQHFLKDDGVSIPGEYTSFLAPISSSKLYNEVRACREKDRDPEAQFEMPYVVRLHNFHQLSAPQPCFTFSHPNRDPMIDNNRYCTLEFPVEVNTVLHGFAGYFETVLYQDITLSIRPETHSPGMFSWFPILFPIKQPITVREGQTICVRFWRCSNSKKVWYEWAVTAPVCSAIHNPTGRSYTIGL

As to `O=C(NC[C@H](O)CN1CCc2ccccc2C1)c1cc(NC2COC2)ncn1`, the outcome in the data set with HSC-6 [1], in the data set on SCC-25, in the data set on HSC-6 [2], in the data set on HSC-6 [4], in the data set on HSC-6 [6] and with HSC-6 [7] was Active. Moreover, the result with HSC-6 [8] was Active. The inhibition result in data set [3] and in data set [5] was “Active” each time. Besides, the Activity result in [9] was “Non-Toxic”. In addition, in [10], the inhibition entry is “inactive”.
